core dimer inh: HCV core protein dimerization inhibition; TR-FRET GST/Flag-core106 dimerization, 1536-well; hit rate 0.33% among 300,000; inhibition, % at 5 µM; AID 1899;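 active = inhibition above the mean of all tested compounds plus 3 SD, set per screening campaign, cut at about 45% in these data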
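test system = GST/Flag-tagged HCV core106 proteins | probe or stimulus = Eu donor and XL665 acceptor anti-tag antibodies | times = compound-protein-antibody incubation 4 h at 22.5 °C | signal = TR-FRET, excitation 340 nm, emission 617 and 671 nm | measure = percent inhibition of core106 dimerization signal | controls = wells lacking GST-core106 and wells with excess unlabelled core106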
NS3 helicase inh: blocks Hepatitis C virus NS3 helicase unwinding; NS3 helicase DNA unwinding, Cy5 molecular beacon fluorescence; inhibition, % at 10.9 µM; hit rate 0.56% among 290,000;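 active = inhibition above the mean of all tested compounds plus 3 SD, set per campaign, cut at about 35% in these data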;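 also: 0% = DMSO wells and 100% = thioflavine S control wells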
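Test system: hepatitis C virus NS3 helicase domain fragment enzyme. Also added: annealed dual-labelled DNA beacon duplex, ATP-started. Timing: 60 min unwinding reaction at 25 °C after ATP addition. Technique: Cy5 fluorescence. Measure: % inhibition of unwinding.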
GPR7 antagonist: blocks human GPR7 receptor signaling. P48145. AID 1861. inhibition, % at 4.4 µM. GPR7-expressing cells, fluorescence antagonist assay. hit rate 1.1% among 290,000; in the data active = inhibition above about 16%, passing the limit was not always enough;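 also: cells stimulated with the agonist NPW; 0% = agonist with vehicle and 100% = vehicle without agonist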
EBV gp42 block: EBV gp42 inhibition; inhibition, % (tested at 21.74 µM); Fluorescence polarization binding assay, mP read-out; AID 1085; Q1HVG2; hit rate 0.42% among 220,000; in the data active = inhibition above about 50%
Target sequence (Q1HVG2 whole entry, looked up): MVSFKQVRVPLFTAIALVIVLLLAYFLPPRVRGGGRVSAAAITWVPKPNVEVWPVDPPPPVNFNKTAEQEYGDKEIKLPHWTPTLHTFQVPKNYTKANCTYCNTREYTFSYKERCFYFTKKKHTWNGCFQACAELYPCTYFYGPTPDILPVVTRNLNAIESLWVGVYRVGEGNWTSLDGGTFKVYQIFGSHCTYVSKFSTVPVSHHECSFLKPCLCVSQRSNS
EBNA-1 inhibitor: blocks EBNA-1 binding to DNA. AID 1950. inhibition, % at 14.8 µM. hit rate 0.34% among 300,000. EBNA-1 DNA binding, fluorescence polarization; in the data active = inhibition above about 28%
ZTA DNA inh: ZTA (EBV) inhibition in EBNA-1 counter-screen; P03206; ZTA-DNA binding, fluorescence polarization; inhibition, % at 11 µM; hit rate 0.15% among 320,000; AID 2234; in the data active = inhibition above about 33%
Target sequence (P03206 whole entry, looked up): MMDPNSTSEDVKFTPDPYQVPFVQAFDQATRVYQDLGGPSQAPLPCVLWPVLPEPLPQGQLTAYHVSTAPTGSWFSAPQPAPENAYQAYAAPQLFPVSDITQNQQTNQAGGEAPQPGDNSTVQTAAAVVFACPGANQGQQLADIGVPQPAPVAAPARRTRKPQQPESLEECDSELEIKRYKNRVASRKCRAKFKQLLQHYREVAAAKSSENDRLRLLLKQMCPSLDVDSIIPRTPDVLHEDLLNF
Starred values were filed as active, the others as inactive; x = no result shown. This is a sample that favours compounds with a hit; in the whole collection about 2.3% have one here.

SMILES | core dimer inh | NS3 helicase inh | GPR7 antagonist | EBV gp42 block | EBNA-1 inhibitor | ZTA DNA inh
CC(=O)c1cccc(NC(=O)C2=CN3CCS(=O)(=O)N=C3C=C2)c1 | x | x | x | x | x | 3.8
CCC(=O)c1ccc(OCC(=O)N2CCN(c3ncccn3)CC2)cc1 | -0.1 | x | x | x | -13.9 | -13.9
COc1ccc(CN2C(=O)Cc3c2nc(N)c2c(N)nc(N4CCCCC4)c(C#N)c32)cc1 | 56.5* | 29.3 | 1.9 | 20.7 | -8.3 | 8.8
c1ccc2c(c1)COC(CN1CCCCC1)OC2 | 10.5 | 3.6 | -3.5 | 6.2 | 6.1 | 14.9
Cc1cccc(CSc2[nH]c(=O)ncc2C)c1 | 0.8 | 24.0 | -3.8 | x | -10.2 | -31.4
O=C1Nc2ccccc2/C1=C/c1cnc(-c2ccccc2)[nH]1 | 47.6* | -10.6 | 1.4 | 58.7* | 9.3 | 26.8
O=c1c2c3c(sc2[nH]c(=S)n1Cc1ccco1)CCC3 | 48.1* | 11.2 | -11.0 | 16.4 | 3.1 | -9.3
Cc1ccccc1CC1(CO)CCCN(C(=O)c2ccc3ncccc3c2)C1 (centres undefined) | 0.8 | -2.2 | 9.8 | -9.3 | -1.9 | 8.2
CN(C)C(=O)C1CCC(=O)N1Cc1cccs1 (centres undefined) | 4.5 | -11.2 | 16.2* | -4.5 | 0.7 | 7.7
CC1=C/C(=N\OS(=O)(=O)c2ccccc2)C(C(C)C)=CC1=O | -8.0 | -2.5 | 43.8* | -0.6 | -4.2 | 6.3
Cc1ccccc1COc1ccc(/C(O)=C2/C(=O)C(=O)N(CCCn3ccnc3)C2c2ccco2)cc1 (centres undefined) | 6.5 | x | x | x | -8.8 | -4.0
CC(C)(C)C1CCC2(CC1)Nc1cccc3cccc(c13)N2 | 69.7* | -8.1 | 16.1 | 8.1 | 4.0 | 1.8
CCN(CC)CCCn1c2c(c(SCC(=O)Nc3cccc(C)c3C)nc1=O)CCC2 | 1.5 | x | x | x | -5.4 | 1.1
COc1ccc(S(=O)(=O)c2nnn(-c3cccc(Cl)c3)c2N)cc1 | 3.2 | -11.2 | 20.3* | -11.6 | -11.8 | -8.9
CN(C)CCCN1C(=O)c2cccc3c(Br)ccc(c23)C1=O | -5.5 | 14.1 | 1.6 | 77.3* | 6.2 | 1.4
Cc1cccc(NC(=O)Cn2nc(-c3ccco3)ccc2=O)c1C | -14.6 | 18.0 | -5.2 | x | 0.0 | 2.1
COc1cccc(-n2nnc(S(=O)(=O)c3ccc(C)cc3)c2N)c1 | 4.9 | -2.8 | 19.3 | 1.4 | 4.7 | 6.1
N#Cc1ccsc1NC(=O)CSc1ncnc2ccccc12 | 80.0* | 17.6 | -10.4 | 24.4 | -7.0 | -17.4
O=C(c1ccc(Cl)c(S(=O)(=O)N2CCOCC2)c1)N1CCCC1 | 6.9 | 4.2 | 1.9 | x | -7.0 | -1.2
O=C(NNC1=Nc2cccc3cccc1c23)c1ccc(Br)cc1 | -17.9 | -2.1 | -13.4 | 60.2* | -3.3 | 10.1
CC(=O)N1CCN(c2ccc([N+](=O)[O-])cc2)CC1 | -1.1 | 7.8 | -3.9 | -28.3 | 4.7 | -4.7
Cc1nnc(SCC(=O)Nc2sccc2C#N)s1 | 33.3 | 17.8 | -2.9 | x | -10.2 | 5.9
CC1=C/C(=N\OS(=O)(=O)c2ccccc2)C(C)=CC1=O | -20.3 | -0.5 | 72.8* | -9.7 | -2.5 | -0.6
Cc1cc(C)cc(NC(=S)/C(=C(\[O-])c2ccc(Cl)cc2Cl)[n+]2ccccc2)c1 | 6.7 | 11.5 | 16.1* | -2.6 | -8.2 | -7.8
CC1=C(C)/C(=N\OS(=O)(=O)c2ccc(C)cc2)C=CC1=O | -15.2 | -0.6 | 60.5* | -3.1 | -9.3 | -8.5
SMILES | core dimer inh | NS3 helicase inh | GPR7 antagonist | EBV gp42 block | EBNA-1 inhibitor | ZTA DNA inh
CCc1cc(=O)oc2cc(OCC(=O)N3CCC(C(=O)O)CC3)ccc12 | -4.4 | -12.3 | -11.3 | x | -13.1 | -4.5
COc1ccc(C(CC(=O)O)c2ccc3c(c2)OCO3)cc1 (centres undefined) | 6.5 | 21.2 | -1.9 | x | 5.2 | 4.6
Cc1ccc(-c2nn(-c3ccc(F)cc3)cc2C(=O)NC2CCC(O)CC2)cc1 (centres undefined) | -3.1 | x | x | x | 1.2 | -10.6
O=C(COC(=O)c1n[nH]c2ccccc12)Nc1ccc(S(=O)(=O)N2CCCC2)cc1 | 15.5 | -5.5 | 17.4* | -22.7 | 13.9 | 5.4
O=C(NC1CCCCC1)c1nn2c(C(F)(F)F)cc(-c3ccco3)nc2c1Br | 20.0 | 2.5 | -5.7 | -9.1 | 1.9 | 8.6
Cc1occc1-c1nnc(-c2cc([N+](=O)[O-])cc([N+](=O)[O-])c2)o1 | 49.0* | 5.5 | -1.5 | -16.3 | -1.1 | 8.8

Screens: PubChem BioAssay, several laboratories
